Drawing on PubChem BioAssay AID2626 (Vanderbilt High Throughput Screening Facility, 2010), this text covers % of ACh max response (PAM) for 33 molecules.

The source made the active and inactive calls.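 Rule for the calls: active = response above about half the acetylcholine maximum when tested at 10 µM with a low acetylcholine dose; inactive = response below half the acetylcholine maximum.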

Chain of Muscarinic acetylcholine receptor M1 (Rattus norvegicus) (P08482 whole entry, looked up): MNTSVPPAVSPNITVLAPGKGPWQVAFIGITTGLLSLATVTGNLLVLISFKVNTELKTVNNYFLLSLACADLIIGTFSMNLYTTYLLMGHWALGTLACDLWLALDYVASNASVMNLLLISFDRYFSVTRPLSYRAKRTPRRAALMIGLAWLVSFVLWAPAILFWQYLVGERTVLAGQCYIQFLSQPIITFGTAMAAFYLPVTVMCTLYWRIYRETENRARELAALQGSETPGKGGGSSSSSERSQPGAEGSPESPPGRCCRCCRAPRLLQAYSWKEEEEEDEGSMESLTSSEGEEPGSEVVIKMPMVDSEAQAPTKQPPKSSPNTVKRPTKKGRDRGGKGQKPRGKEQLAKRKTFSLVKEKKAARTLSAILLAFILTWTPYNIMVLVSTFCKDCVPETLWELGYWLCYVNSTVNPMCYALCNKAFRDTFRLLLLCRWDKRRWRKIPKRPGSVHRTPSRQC

The experiment deals with Muscarinic acetylcholine receptor M1 (Rattus norvegicus) (UniProt P08482). Description: rat M1 positive allosteric modulators, single dose, ACh EC20, CHO cells (AID 2626). The conditions noted are these: CHO rM1 cells, calcium response with ACh EC20; at 10 µM; active compounds read high. The gist of the method:
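Material: CHO cells with rat M1 receptor; reagent: acetylcholine near EC20; compound: one dose, 10 µM; measure: enhancement of acetylcholine response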
As for `O=C(CS(=O)(=O)c1cn(Cc2cc(Br)ccc2F)c2ccccc12)Nc1ccccc1`, the % of ACh max response (PAM) is 13.9% (inactive). Take `O=C(O)CS(=O)(=O)c1cn(Cc2cc(Br)ccc2F)c2ccccc12`: the % of ACh max response (PAM) is 18.1% (inactive). Consider `Cc1cc(NC(=O)CS(=O)(=O)c2cn(Cc3ccc(F)nc3)c3ccccc23)no1`, for which the % of ACh max response (PAM) is 41.2% (inactive).

As to `Cc1cc(NC(=O)C(C)S(=O)(=O)c2cn(Cc3cc(Br)ccc3F)c3ccccc23)no1` (stereo not drawn), the % of ACh max response (PAM) was 19.7% (inactive). Next, `Cc1cc(NC(=O)CS(=O)(=O)c2cn(Cc3cccc(C#N)c3)c3ccccc23)no1`: 52.7%; `Cc1cc(NC(=O)CS(=O)c2cn(Cc3cccc(Cl)c3)c3ccccc23)no1` (stereo not drawn): 72.4%; `CS(=O)(=O)c1cn(Cc2ccccc2Cl)c2ccccc12`: 26.3% (inactive).

Take `Cc1cc(NC(=O)CS(=O)(=O)c2cn(Cc3cccc(-c4ccc(Cl)nc4)c3)c3ccccc23)no1`: the % of ACh max response (PAM) was 26.4% (inactive).

For the molecule `Cc1cc(NC(=O)CS(=O)(=O)c2cn(Cc3ccc(F)c(Br)c3)c3ccccc23)no1`, the % of ACh max response (PAM) was 24% (inactive). For the molecule `Cc1cc(NC(=O)CS(=O)(=O)c2c[nH]c3ccccc23)no1`, the % of ACh max response (PAM) is 29% (inactive). As for `COc1ccc(Cn2cc(S(=O)(=O)CC(=O)Nc3cc(C)on3)c3ccccc32)cc1`, the % of ACh max response (PAM) is 54.8%. In the case of `Cc1cc(NC(=O)CS(=O)(=O)c2cn(Cc3ccc(Cl)cc3)c3ccccc23)no1`, the % of ACh max response (PAM) is 30.8% (inactive). Take `Cc1cc(NC(=O)CS(=O)(=O)c2cn(Cc3ccc4c(c3)OCO4)c3ccccc23)no1`: the % of ACh max response (PAM) was 35.8% (inactive). Next, `Cc1cc(NC(=O)CSc2cn(Cc3cccc(Br)c3)c3ccccc23)no1`: 26.9% (inactive); `Cc1cc(NC(=O)C(Cc2ccc(F)cc2F)S(=O)(=O)c2cn(Cc3ccc(F)cc3F)c3ccccc23)no1` (stereo not drawn): 38.5% (inactive). As for `Cc1cc(NC(=O)CS(=O)(=O)c2cn(Cc3ccc(OC(F)(F)F)cc3)c3ccccc23)no1`, the figure is 28.7% (inactive); as for `Cc1cc(NC(=O)C(Cc2cccc(Cl)c2)S(=O)(=O)c2cn(Cc3cccc(Cl)c3)c3ccccc23)no1` (stereo not drawn), 42.1% (inactive). As for `COC(=O)CS(=O)(=O)c1cn(Cc2cc(Br)ccc2F)c2ccccc12`, the figure is 7.5% (inactive); as for `Cc1cc(NC(=O)CS(=O)(=O)c2cn(Cc3ccc(Br)cc3F)c3ccccc23)no1`, 27.7% (inactive). Take `Cc1cc(NC(=O)CSc2c[nH]c3ccccc23)no1`: the % of ACh max response (PAM) was 28.8% (inactive). `Cc1cc(NC(=O)C(Cc2ccccc2F)S(=O)(=O)c2cn(Cc3ccccc3F)c3ccccc23)no1` (stereo not drawn): the % of ACh max response (PAM) was 44.5% (inactive).

For the molecule `Cc1cc(NC(=O)CS(=O)(=O)c2cn(Cc3cccc(-c4ccc(N5CCOCC5)nc4)c3)c3ccccc23)no1`, the % of ACh max response (PAM) is 18.5% (inactive). Next, `Cc1cc(NC(=O)CS(=O)(=O)c2cn(Cc3ccc(F)cc3F)c3ccccc23)no1`: 51.6%; `Cc1cc(NC(=O)CS(=O)(=O)c2cn(Cc3cccc(-c4ccc(N5CCNCC5)nc4)c3)c3ccccc23)no1`: 43.6% (inactive); `COc1ccccc1Cn1cc(S(=O)(=O)CC(=O)Nc2cc(C)on2)c2ccccc21`: 30.6% (inactive).

Turning to `Cc1cc(NC(=O)CS(=O)(=O)c2cn(Cc3ccccc3F)c3ccccc23)no1`, the % of ACh max response (PAM) is 52.9%.

On to `Cc1cc(NC(=O)CS(=O)(=O)c2cn(Cc3ccc(C(F)(F)F)cc3)c3ccccc23)no1`, for which the % of ACh max response (PAM) was 30.4% (inactive). For the molecule `Cc1cc(NC(=O)CS(=O)(=O)c2cn(Cc3cccc(-c4ccc(N5CCCC5)nc4)c3)c3ccccc23)no1`, the % of ACh max response (PAM) is 33.3% (inactive). Turning to `Cc1cc(NC(=O)CS(=O)(=O)c2cn(Cc3cc(Br)cc(Br)c3)c3ccccc23)no1`, the % of ACh max response (PAM) is 12.7% (inactive). As for `Cc1cc(NC(=O)C(Cc2ccc(OC(F)(F)F)cc2)S(=O)(=O)c2cn(Cc3ccc(OC(F)(F)F)cc3)c3ccccc23)no1` (stereo not drawn), the % of ACh max response (PAM) was 28.7% (inactive). With `Cc1cc(NC(=O)C(C)S(=O)(=O)c2cn(Cc3cc(Br)cc(Br)c3)c3ccccc23)no1` (stereo not drawn), the % of ACh max response (PAM) was 17.7% (inactive).

For `Cc1cc(NC(=O)CS(=O)(=O)c2cn(Cc3cccc(-c4cnn(CC(C)C)c4)c3)c3ccccc23)no1`, the % of ACh max response (PAM) is 24.4% (inactive).

`Cc1cc(NC(=O)CSc2cn(Cc3ccccc3Cl)c3ccccc23)no1`: the % of ACh max response (PAM) was 26.7% (inactive).
